Legend:
[1] = Oral bioavailability in rat at 5 mg/kg; format: ADME, organism-based; conditions: in vivo
How it was run: (§1)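 Male Sprague Dawley rats and male beagle dogs were dosed IV at 1 mg/kg or orally at 5 mg/kg. Plasma concentration–time profiles were followed. Each time point is the mean from three separate animals.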

[2] = Cmax in rat at 5 mg/kg, po; format: ADME, organism-based; design: dose 5 mg/kg, route oral; conditions: in vivo; how it was run: as §1
[3] = Half life in rat at 1 mg/kg, iv; format: ADME, organism-based; design: dose 1 mg/kg, route intravenous; conditions: in vivo; how it was run: as §1
[4] = AUC in rat at 5 mg/kg, po; format: ADME, organism-based; design: dose 5 mg/kg, route oral; conditions: plasma; how it was run: as §1
[5] = Clearance in rat at 1 mg/kg, iv; format: ADME, organism-based; design: dose 1 mg/kg, route intravenous; conditions: in vivo; how it was run: as §1
[6] = Volume of distribution at steady state in rat at 1 mg/kg, iv; format: ADME, organism-based; design: dose 1 mg/kg, route intravenous; conditions: in vivo, read-out: Vdss; how it was run: as §1
[7] = Half life in dog at 1 mg/kg, iv; format: ADME, organism-based, Canis lupus familiaris; design: dose 1 mg/kg, route intravenous; conditions: in vivo; how it was run: as §1
[8] = Oral bioavailability in dog at 5 mg/kg; format: ADME, organism-based, Canis lupus familiaris; conditions: in vivo; how it was run: as §1
[9] = AUC in dog at 5 mg/kg, po; format: ADME, organism-based, Canis lupus familiaris; design: dose 5 mg/kg, route oral; conditions: plasma; how it was run: as §1
[10] = Clearance in dog at 1 mg/kg, iv; format: ADME, organism-based, Canis lupus familiaris; design: dose 1 mg/kg, route intravenous; conditions: in vivo; how it was run: as §1
[11] = Cmax in dog at 5 mg/kg, po; format: ADME, organism-based, Canis lupus familiaris; design: dose 5 mg/kg, route oral; conditions: in vivo; how it was run: as §1
[12] = Volume of distribution at steady state in dog at 1 mg/kg, iv; format: ADME, organism-based, Canis lupus familiaris; design: dose 1 mg/kg, route intravenous; conditions: in vivo, read-out: Vdss; how it was run: as §1

bioavailability [1] [%]	Cmax [2] [nM]	half-life [3] [h]	AUC [4] [µM·h]	clearance [5] [mL/min/kg]	Vd [6] [L/kg]	half-life [7] [h]	bioavailability [8] [%]	AUC [9] [µM·h]	clearance [10] [mL/min/kg]	Cmax [11] [nM]	Vd [12] [L/kg]	Structure (SMILES)
31	70	0.93	0.27	225	17	–	–	–	–	–	–	CC(C)CN1CCC([S@](=O)c2ccc(CNC(=O)c3cc4ccncc4o3)cc2)CC1
61	1000	1	3.3	40	2	4.7	115	33	6.7	4700	1.6	O=C(NCc1ccc(S(=O)(=O)c2cc(F)cc(F)c2)cn1)c1cc2ccncc2o1
62	1000	0.6	1.2	105	3	–	–	–	–	–	–	O=C(NCc1ccc([S@@](=O)c2cc(F)cc(F)c2)cn1)c1cc2ccncc2o1
74	1500	2.3	3	55	3.2	1.5	141	28	9.8	8600	1	CC(C)n1cc(S(=O)(=O)c2ccc(CNC(=O)c3cc4ccncc4o3)nc2)cn1

From ChEMBL document CHEMBL3393056, “Identification of nicotinamide phosphoribosyltransferase (NAMPT) inhibitors with no evidence of CYP3A4 time-dependent inhibition and improved aqueous solubility” (Bioorg Med Chem Lett, 2015)
